Measurements reported in ChEMBL document CHEMBL4689842, “EUbOPEN Chemogenomics Library wave 1” (2021).

System: U2OS
Test: Multiplex assay against U2OS
Assay type: toxicity, cell-based
Conditions: human
Summary of the method: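 On a CQ1 microscope at 37°C and 5% CO2, live cells were imaged after compound addition. They had been stained at seeding with Hoechst33342, BioTracker Green Microtubule Cytoskeleton Dye, MitoTracker Red and Annexin V Alexa Fluor 680. CellPathfinder machine-learning gating assigned cells to Hoechst high-intensity objects or normal cells, normal cells to healthy, pyknosed or fragmented nuclei, and pyknosed cells to mitotic or apoptotic. Tubulin, mitochondrial-mass and membrane-permeability phenotypes are per cents of healthy-nucleus cells.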

[1] = 12 h, 1 µM, compound concentration 1 uM, replicate 1
[2] = 12 h, 1 µM, compound concentration 1 uM, replicate 2
[3] = 12 h, 10 µM, compound concentration 10 uM, replicate 1
[4] = 12 h, 10 µM, compound concentration 10 uM, replicate 2
[5] = 24 h, 1 µM, compound concentration 1 uM, replicate 1
[6] = 24 h, 1 µM, compound concentration 1 uM, replicate 2
[7] = 24 h, 10 µM, compound concentration 10 uM, replicate 1
[8] = 24 h, 10 µM, compound concentration 10 uM, replicate 2
[9] = 48 h, 1 µM, compound concentration 1 uM, replicate 1
[10] = 48 h, 1 µM, compound concentration 1 uM, replicate 2
[11] = 48 h, 10 µM, compound concentration 10 uM, replicate 1
[12] = 48 h, 10 µM, compound concentration 10 uM, replicate 2

CCn1c(=O)c(-c2ccc(-c3cncs3)cc2Cl)cc2cnc(Nc3ccc(N4CCN(C)CC4)cc3)nc21
Population Apoptotic (%) [1]: 57% | Population Fragmented Nuclei (%) [1]: 11% | Population Healthy Nuclei (%) [1]: 77% | Population Hoechst High Intensity Objects (%) [1]: 7% | Population Membrane Permeable-Phenotype (%) [1]: 11% | Population Mitochondria Different-Phenotype (%) [1]: 11% | Population Mitotic Cells (%) [1]: 42% | Population Normal (%) [1]: 92% | Population Pyknosed Nuclei (%) [1]: 11% | Population Tubulin-Different-Phenotype (%) [1]: 7% | Total Cell Count [1]: 162 | Population Apoptotic (%) [2]: 75% | Population Fragmented Nuclei (%) [2]: 9% | Population Healthy Nuclei (%) [2]: 78% | Population Membrane Permeable-Phenotype (%) [2]: 3% | Population Mitochondria Different-Phenotype (%) [2]: 17% | Population Mitotic Cells (%) [2]: 25% | Population Tubulin-Different-Phenotype (%) [2]: 19% | Total Cell Count [2]: 76 | Population Apoptotic (%) [3]: 84% | Population Fragmented Nuclei (%) [3]: 40% | Population Healthy Nuclei (%) [3]: 5% | Population Hoechst High Intensity Objects (%) [3]: 77% | Population Membrane Permeable-Phenotype (%) [3]: 38% | Population Mitochondria Different-Phenotype (%) [3]: 53% | Population Mitotic Cells (%) [3]: 15% | Population Normal (%) [3]: 22% | Population Pyknosed Nuclei (%) [3]: 54% | Population Tubulin-Different-Phenotype (%) [3]: 84% | Total Cell Count [3]: 177 | Population Apoptotic (%) [4]: 11% | Population Fragmented Nuclei (%) [4]: 8% | Population Healthy Nuclei (%) [4]: 79% | Population Hoechst High Intensity Objects (%) [4]: 4% | Population Membrane Permeable-Phenotype (%) [4]: 5% | Population Mitochondria Different-Phenotype (%) [4]: 29% | Population Mitotic Cells (%) [4]: 88% | Population Normal (%) [4]: 96% | Population Pyknosed Nuclei (%) [4]: 12% | Population Tubulin-Different-Phenotype (%) [4]: 15% | Total Cell Count [4]: 77 | Population Apoptotic (%) [5]: 38% | Population Fragmented Nuclei (%) [5]: 10% | Population Healthy Nuclei (%) [5]: 78% | Population Hoechst High Intensity Objects (%) [5]: 4% | Population Membrane Permeable-Phenotype (%) [5]: 6% | Population Mitochondria Different-Phenotype (%) [5]: 6% | Population Mitotic Cells (%) [5]: 61% | Population Normal (%) [5]: 95% | Population Pyknosed Nuclei (%) [5]: 10% | Population Tubulin-Different-Phenotype (%) [5]: 7% | Total Cell Count [5]: 161 | Population Apoptotic (%) [6]: 46% | Population Fragmented Nuclei (%) [6]: 15% | Population Healthy Nuclei (%) [6]: 68% | Population Membrane Permeable-Phenotype (%) [6]: 1% | Population Mitochondria Different-Phenotype (%) [6]: 5% | Population Mitotic Cells (%) [6]: 53% | Population Pyknosed Nuclei (%) [6]: 16% | Population Tubulin-Different-Phenotype (%) [6]: 20% | Total Cell Count [6]: 74 | Population Apoptotic (%) [7]: 97% | Population Fragmented Nuclei (%) [7]: 30% | Population Healthy Nuclei (%) [7]: 0% | Population Hoechst High Intensity Objects (%) [7]: 78% | Population Membrane Permeable-Phenotype (%) [7]: 100% | Population Mitochondria Different-Phenotype (%) [7]: 100% | Population Mitotic Cells (%) [7]: 2% | Population Normal (%) [7]: 21% | Population Pyknosed Nuclei (%) [7]: 69% | Population Tubulin-Different-Phenotype (%) [7]: 100% | Total Cell Count [7]: 212 | Population Apoptotic (%) [8]: 27% | Population Fragmented Nuclei (%) [8]: 14% | Population Healthy Nuclei (%) [8]: 71% | Population Hoechst High Intensity Objects (%) [8]: 3% | Population Membrane Permeable-Phenotype (%) [8]: 7% | Population Mitochondria Different-Phenotype (%) [8]: 23% | Population Mitotic Cells (%) [8]: 72% | Population Normal (%) [8]: 96% | Population Pyknosed Nuclei (%) [8]: 14% | Population Tubulin-Different-Phenotype (%) [8]: 8% | Total Cell Count [8]: 83 | Population Apoptotic (%) [9]: 60% | Population Fragmented Nuclei (%) [9]: 6% | Population Healthy Nuclei (%) [9]: 85% | Population Hoechst High Intensity Objects (%) [9]: 3% | Population Membrane Permeable-Phenotype (%) [9]: 3% | Population Mitochondria Different-Phenotype (%) [9]: 9% | Population Mitotic Cells (%) [9]: 40% | Population Normal (%) [9]: 96% | Population Pyknosed Nuclei (%) [9]: 8% | Population Tubulin-Different-Phenotype (%) [9]: 9% | Total Cell Count [9]: 186 | Population Apoptotic (%) [10]: 50% | Population Fragmented Nuclei (%) [10]: 8% | Population Healthy Nuclei (%) [10]: 79% | Population Hoechst High Intensity Objects (%) [10]: 8% | Population Membrane Permeable-Phenotype (%) [10]: 7% | Population Mitochondria Different-Phenotype (%) [10]: 20% | Population Mitotic Cells (%) [10]: 50% | Population Normal (%) [10]: 92% | Population Pyknosed Nuclei (%) [10]: 12% | Population Tubulin-Different-Phenotype (%) [10]: 23% | Total Cell Count [10]: 105 | Population Apoptotic (%) [11]: 93% | Population Fragmented Nuclei (%) [11]: 31% | Population Healthy Nuclei (%) [11]: 0% | Population Hoechst High Intensity Objects (%) [11]: 80% | Population Membrane Permeable-Phenotype (%) [11]: 25% | Population Mitochondria Different-Phenotype (%) [11]: 25% | Population Mitotic Cells (%) [11]: 6% | Population Normal (%) [11]: 19% | Population Pyknosed Nuclei (%) [11]: 67% | Population Tubulin-Different-Phenotype (%) [11]: 50% | Total Cell Count [11]: 321 | Population Apoptotic (%) [12]: 57% | Population Fragmented Nuclei (%) [12]: 16% | Population Healthy Nuclei (%) [12]: 70% | Population Hoechst High Intensity Objects (%) [12]: 3% | Population Membrane Permeable-Phenotype (%) [12]: 16% | Population Mitochondria Different-Phenotype (%) [12]: 24% | Population Mitotic Cells (%) [12]: 42% | Population Normal (%) [12]: 96% | Population Pyknosed Nuclei (%) [12]: 13% | Population Tubulin-Different-Phenotype (%) [12]: 18% | Total Cell Count [12]: 125

NC(=O)c1cccc(-c2cc(Nc3ccc(OC(F)(F)F)cc3)ncn2)c1
Population Apoptotic (%) [1]: 27% | Population Fragmented Nuclei (%) [1]: 5% | Population Healthy Nuclei (%) [1]: 89% | Population Hoechst High Intensity Objects (%) [1]: 1% | Population Membrane Permeable-Phenotype (%) [1]: 8% | Population Mitochondria Different-Phenotype (%) [1]: 24% | Population Mitotic Cells (%) [1]: 72% | Population Normal (%) [1]: 98% | Population Pyknosed Nuclei (%) [1]: 5% | Population Tubulin-Different-Phenotype (%) [1]: 25% | Total Cell Count [1]: 640 | Population Apoptotic (%) [2]: 0% | Population Fragmented Nuclei (%) [2]: 16% | Population Healthy Nuclei (%) [2]: 81% | Population Hoechst High Intensity Objects (%) [2]: 16% | Population Membrane Permeable-Phenotype (%) [2]: 13% | Population Mitochondria Different-Phenotype (%) [2]: 36% | Population Mitotic Cells (%) [2]: 100% | Population Normal (%) [2]: 84% | Population Pyknosed Nuclei (%) [2]: 1% | Population Tubulin-Different-Phenotype (%) [2]: 29% | Total Cell Count [2]: 738 | Population Apoptotic (%) [3]: 56% | Population Fragmented Nuclei (%) [3]: 5% | Population Healthy Nuclei (%) [3]: 86% | Population Hoechst High Intensity Objects (%) [3]: 3% | Population Membrane Permeable-Phenotype (%) [3]: 7% | Population Mitochondria Different-Phenotype (%) [3]: 26% | Population Mitotic Cells (%) [3]: 43% | Population Normal (%) [3]: 96% | Population Tubulin-Different-Phenotype (%) [3]: 16% | Total Cell Count [3]: 201 | Population Apoptotic (%) [4]: 45% | Population Fragmented Nuclei (%) [4]: 4% | Population Healthy Nuclei (%) [4]: 87% | Population Hoechst High Intensity Objects (%) [4]: 9% | Population Membrane Permeable-Phenotype (%) [4]: 12% | Population Mitochondria Different-Phenotype (%) [4]: 24% | Population Mitotic Cells (%) [4]: 54% | Population Normal (%) [4]: 90% | Population Pyknosed Nuclei (%) [4]: 8% | Population Tubulin-Different-Phenotype (%) [4]: 13% | Total Cell Count [4]: 125 | Population Apoptotic (%) [5]: 27% | Population Fragmented Nuclei (%) [5]: 2% | Population Healthy Nuclei (%) [5]: 93% | Population Hoechst High Intensity Objects (%) [5]: 0% | Population Membrane Permeable-Phenotype (%) [5]: 3% | Population Mitochondria Different-Phenotype (%) [5]: 23% | Population Mitotic Cells (%) [5]: 72% | Population Normal (%) [5]: 99% | Population Tubulin-Different-Phenotype (%) [5]: 31% | Total Cell Count [5]: 576 | Population Apoptotic (%) [6]: 20% | Population Fragmented Nuclei (%) [6]: 8% | Population Healthy Nuclei (%) [6]: 87% | Population Hoechst High Intensity Objects (%) [6]: 6% | Population Membrane Permeable-Phenotype (%) [6]: 14% | Population Mitochondria Different-Phenotype (%) [6]: 42% | Population Mitotic Cells (%) [6]: 80% | Population Normal (%) [6]: 93% | Population Pyknosed Nuclei (%) [6]: 3% | Population Tubulin-Different-Phenotype (%) [6]: 44% | Total Cell Count [6]: 747 | Population Apoptotic (%) [7]: 16% | Population Fragmented Nuclei (%) [7]: 6% | Population Healthy Nuclei (%) [7]: 90% | Population Hoechst High Intensity Objects (%) [7]: 0% | Population Membrane Permeable-Phenotype (%) [7]: 5% | Population Mitochondria Different-Phenotype (%) [7]: 19% | Population Mitotic Cells (%) [7]: 83% | Population Normal (%) [7]: 99% | Population Pyknosed Nuclei (%) [7]: 4% | Population Tubulin-Different-Phenotype (%) [7]: 20% | Total Cell Count [7]: 281 | Population Apoptotic (%) [8]: 14% | Population Fragmented Nuclei (%) [8]: 4% | Population Healthy Nuclei (%) [8]: 88% | Population Hoechst High Intensity Objects (%) [8]: 7% | Population Membrane Permeable-Phenotype (%) [8]: 8% | Population Mitochondria Different-Phenotype (%) [8]: 25% | Population Mitotic Cells (%) [8]: 85% | Population Normal (%) [8]: 92% | Population Pyknosed Nuclei (%) [8]: 7% | Population Tubulin-Different-Phenotype (%) [8]: 19% | Total Cell Count [8]: 145
